Test [1] concerns the target Somatostatin receptor type 1 (Homo sapiens, UniProt P30872). As to the kind of experiment: Binding affinity towards cloned human somatostatin 1 (hsst) receptor. In a few lines: (§1)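 Membranes from CHO-K1 cells stably transfected with the human receptor subtype (calcium phosphate transfection, G418 selection), homogenised and washed in Tris-HCl. Separated by filtration on PEI-soaked GF/C filters; nonspecific binding with 1.0 µM SRIF.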

The target of test [2] is Somatostatin receptor type 2 (Homo sapiens, UniProt P30874). The test can be described thus: Binding affinity towards cloned human somatostatin 2 (hsst) receptor. The essentials: as §1
For test [3], the target named is Somatostatin receptor type 3 (Homo sapiens, UniProt P32745). As to the kind of experiment: Binding affinity towards cloned human somatostatin 3 (hsst) receptor. The essentials:
as §1

Test [4] has as its target Somatostatin receptor type 4 (Homo sapiens, UniProt P31391). The test can be described thus: Binding affinity towards cloned human somatostatin 4 (hsst) receptor.
Test [5] addresses Somatostatin receptor type 5 (Homo sapiens, UniProt P35346). The test can be described thus: Binding affinity towards cloned human somatostatin 5 (hsst) receptor. The essentials:
as §1

Positions of bridges follow the written chain, without caps; N, C: chain ends. Non-standard residues stand in square brackets, D forms with d. Residues, ends and D or L forms follow the SMILES beside them. Phe(4-NO2) = N[C@@H](Cc1ccc([N+](=O)[O-])cc1)C(=O)O; dDip = N[C@@H](C(=O)O)C(c1ccccc1)c1ccccc1; Dip = N[C@H](C(=O)O)C(c1ccccc1)c1ccccc1; 2Nal = N[C@@H](Cc1ccc2ccccc2c1)C(=O)O; d2Nal = N[C@H](Cc1ccc2ccccc2c1)C(=O)O; 3Pal = N[C@@H](Cc1cccnc1)C(=O)O

One may read the IC50 as the concentration that gives 50% inhibition. Broadly, the Ki is the dissociation constant of the complex between target and ligand, obtained from inhibition or displacement.

Somatostatin receptor type 2, sequence (P30874 whole entry): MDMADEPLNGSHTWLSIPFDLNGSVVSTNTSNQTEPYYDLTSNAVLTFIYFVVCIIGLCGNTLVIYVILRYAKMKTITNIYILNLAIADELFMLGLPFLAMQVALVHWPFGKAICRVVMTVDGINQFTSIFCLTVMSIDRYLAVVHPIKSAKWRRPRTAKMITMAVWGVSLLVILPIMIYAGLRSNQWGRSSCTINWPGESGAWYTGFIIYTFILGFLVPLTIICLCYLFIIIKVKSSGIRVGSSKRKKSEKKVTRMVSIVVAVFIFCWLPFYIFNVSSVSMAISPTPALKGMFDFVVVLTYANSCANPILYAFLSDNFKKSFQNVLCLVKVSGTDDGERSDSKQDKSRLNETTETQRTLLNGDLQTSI
Somatostatin receptor type 3, sequence (P32745 whole entry): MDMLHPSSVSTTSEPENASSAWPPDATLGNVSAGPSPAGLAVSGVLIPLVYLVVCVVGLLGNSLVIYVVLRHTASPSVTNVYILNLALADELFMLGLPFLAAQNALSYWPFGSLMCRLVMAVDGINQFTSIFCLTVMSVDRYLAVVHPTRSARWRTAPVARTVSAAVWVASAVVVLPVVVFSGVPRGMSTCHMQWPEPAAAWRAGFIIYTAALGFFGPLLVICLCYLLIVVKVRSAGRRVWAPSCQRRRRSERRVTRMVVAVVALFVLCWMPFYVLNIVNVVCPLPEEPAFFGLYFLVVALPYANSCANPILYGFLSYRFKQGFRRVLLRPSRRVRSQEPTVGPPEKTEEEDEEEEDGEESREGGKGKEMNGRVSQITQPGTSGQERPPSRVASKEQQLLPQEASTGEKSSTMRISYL
Somatostatin receptor type 4, sequence (P31391 whole entry): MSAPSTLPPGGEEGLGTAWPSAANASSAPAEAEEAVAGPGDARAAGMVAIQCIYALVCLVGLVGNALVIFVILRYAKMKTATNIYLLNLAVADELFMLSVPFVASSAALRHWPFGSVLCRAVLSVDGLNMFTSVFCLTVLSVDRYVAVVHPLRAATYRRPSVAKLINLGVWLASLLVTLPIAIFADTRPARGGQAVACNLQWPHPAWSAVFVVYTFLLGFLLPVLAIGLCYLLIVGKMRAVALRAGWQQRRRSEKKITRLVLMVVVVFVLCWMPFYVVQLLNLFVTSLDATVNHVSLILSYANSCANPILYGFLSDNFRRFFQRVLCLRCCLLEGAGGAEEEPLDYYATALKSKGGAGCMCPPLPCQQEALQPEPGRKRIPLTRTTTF
Somatostatin receptor type 1, sequence (P30872 whole entry): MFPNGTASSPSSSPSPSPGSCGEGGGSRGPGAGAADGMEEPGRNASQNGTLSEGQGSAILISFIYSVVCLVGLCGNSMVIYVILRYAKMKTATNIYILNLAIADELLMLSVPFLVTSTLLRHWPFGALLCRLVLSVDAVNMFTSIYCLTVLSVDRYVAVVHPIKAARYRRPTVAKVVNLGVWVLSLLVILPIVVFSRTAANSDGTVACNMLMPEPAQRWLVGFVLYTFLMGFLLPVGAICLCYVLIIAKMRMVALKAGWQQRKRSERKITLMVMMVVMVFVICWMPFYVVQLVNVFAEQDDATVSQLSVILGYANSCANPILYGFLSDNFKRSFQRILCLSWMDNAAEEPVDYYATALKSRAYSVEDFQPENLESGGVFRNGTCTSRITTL
Somatostatin receptor type 5, sequence (P35346 whole entry): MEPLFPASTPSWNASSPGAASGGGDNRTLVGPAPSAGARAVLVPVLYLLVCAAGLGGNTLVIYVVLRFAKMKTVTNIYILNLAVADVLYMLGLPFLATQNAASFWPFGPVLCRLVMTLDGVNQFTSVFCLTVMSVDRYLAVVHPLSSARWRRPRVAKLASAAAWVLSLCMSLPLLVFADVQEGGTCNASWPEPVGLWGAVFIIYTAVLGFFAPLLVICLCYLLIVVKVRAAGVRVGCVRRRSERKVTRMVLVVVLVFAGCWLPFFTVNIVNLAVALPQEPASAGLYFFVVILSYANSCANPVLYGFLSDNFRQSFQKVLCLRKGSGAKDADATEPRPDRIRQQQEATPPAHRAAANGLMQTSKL

The compound `CC(C)[C@@H]1NC(=O)[C@H](CCCCN)NC(=O)[C@@H](Cc2c[nH]c3ccccc23)NC(=O)[C@H](Cc2ccc(O)cc2)NC(=O)[C@H](NC(=O)[C@H](N)Cc2ccc3ccccc3c2)CSSC[C@@H](C(=O)N[C@H](C(N)=O)[C@@H](C)O)NC1=O` displayed an IC50 in test [1] of 1580 nM. Further, the Ki in test [2] is 306 nM.

On to `CC(C)[C@@H]1NC(=O)[C@H](CCCCN)NC(=O)[C@@H](Cc2c[nH]c3ccccc23)NC(=O)[C@H](Cc2ccc(O)cc2)NC(=O)[C@@H](NC(=O)[C@H](N)Cc2ccc3ccccc3c2)CSSC[C@H](C(=O)N[C@H](C(N)=O)[C@@H](C)O)NC1=O`, for which the values for the half-inhibitory concentration (IC50) in test [3] and in test [1] were 1000 nM and 4840 nM, respectively. The compound further gave a Ki in test [2] of 350 nM.

Consider `CC(C)[C@@H]1NC(=O)[C@H](CCCCN)NC(=O)[C@@H](Cc2c[nH]c3ccccc23)NC(=O)[C@H](Cc2ccc(O)cc2)NC(=O)[C@H](NC(=O)[C@@H](N)Cc2ccc3ccccc3c2)CSSC[C@@H](C(=O)N[C@@H](Cc2ccc3ccccc3c2)C(N)=O)NC1=O`, for which the IC50 stood at 161 nM in test [3], 1000 nM in test [4] and 2000 nM in test [1]. The Ki was found to be 37.6 nM in test [2] and 302 nM in test [5].

On to `CC(C)[C@H](NC(=O)[C@H](CCCCN)NC(=O)[C@@H](Cc1c[nH]c2ccccc12)NC(=O)[C@H](Cc1ccc(O)cc1)NC(=O)[C@@H](Cc1ccc(Cl)cc1)NC(=O)[C@@H](N)Cc1ccccc1)C(=O)N[C@@H](Cc1ccccc1)C(=O)N[C@H](C(N)=O)[C@@H](C)O`, for which the IC50 in test [3] stood at 648 nM; in test [4], 1000 nM; in test [1], 1000 nM. The values for the Ki in test [2] and in test [5] were 797 nM and 2740 nM, respectively.

As to `C[C@@H](O)[C@H](NC(=O)[C@H](Cc1ccccc1)NC(=O)[C@@H](NC(=O)[C@H](CCCCN)NC(=O)[C@@H](Cc1c[nH]c2ccccc12)NC(=O)[C@H](Cc1ccc(O)cc1)NC(=O)[C@@H](Cc1ccccc1)NC(=O)[C@@H](N)Cc1ccccc1)[C@@H](C)O)C(N)=O`, the IC50 in test [3] was determined as 216 nM; in test [4], 1000 nM; in test [1], 1000 nM. Besides, the Ki in test [2] was found to be 445 nM; in test [5] it was 1180 nM.

As to `CC(C)[C@@H]1NC(=O)[C@H](CCCCN)NC(=O)[C@@H](Cc2c[nH]c3ccccc23)NC(=O)[C@H](Cc2ccc(O)cc2)NC(=O)[C@H](NC(=O)[C@H](N)Cc2ccccc2)C(C)(C)SSC[C@@H](C(=O)N[C@H](C(N)=O)[C@@H](C)O)NC1=O`, the values for the IC50 in test [3], in test [4] and in test [1] were 821 nM, 1000 nM and 1000 nM, respectively. In addition, affinity in test [2] was put at a Ki of 2550 nM.

In the case of `CC(=O)N[C@@H]1CSSC[C@@H](C(=O)N[C@H](C(N)=O)[C@@H](C)O)NC(=O)[C@H](C(C)C)NC(=O)[C@H](CCCCN)NC(=O)[C@@H](Cc2c[nH]c3ccccc23)NC(=O)[C@H](Cc2ccc(O)cc2)NC1=O`, the IC50 in test [3], in test [4] and in test [1] was 1000 nM in each case. For the same compound, the Ki in test [2] and in test [5] was 1000 nM each time.

For the compound `CC[C@@H]1NC(=O)[C@H](CCCCN)NC(=O)[C@@H](Cc2c[nH]c3ccccc23)NC(=O)[C@H](Cc2ccc(O)cc2)NC(=O)[C@H](NC(=O)[C@H](N)Cc2ccccc2)CSSC[C@@H](C(=O)N[C@H](C(N)=O)[C@@H](C)O)NC1=O`, the concentration for half-maximal inhibition (IC50) worked out at 140 nM in test [3], 1000 nM in test [4] and 1000 nM in test [1]. The compound also showed a Ki in test [2] of 183 nM.

Turning to `CC(C)[C@@H]1NC(=O)[C@H](CCCCN)NC(=O)[C@@H](Cc2c[nH]c3ccccc23)NC(=O)[C@H](Cc2ccc(O)cc2)NC(=O)[C@H](NC(=O)[C@@H](N)Cc2ccc3ccccc3c2)CSSC[C@@H](C(=O)N[C@H](C(N)=O)[C@@H](C)O)NC1=O`, the figures for the IC50 in test [3] and in test [1] were 733 nM and 2160 nM, respectively. Besides, the Ki in test [2] came out at 118 nM.

With `C[C@@H](O)[C@@H]1NC(=O)[C@H](CCCCN)NC(=O)[C@@H](Cc2c[nH]c3ccccc23)NC(=O)[C@H](Cc2ccccc2)NC(=O)[C@H](Cc2ccccc2)NC(=O)[C@H](N)CSSC[C@H](C(N)=O)NC(=O)[C@H](Cc2ccccc2)NC1=O`, the IC50 was determined as 5.6 nM in test [3] and 723 nM in test [1]. Besides, the values for the inhibitory constant (Ki) in test [2] and in test [5] were 34.8 nM and 28 nM, respectively.

With `C[C@@H](O)[C@H](NC(=O)[C@@H]1CSSC[C@@H](NC(=O)[C@H](N)Cc2ccccc2)C(=O)N[C@@H](Cc2cccnc2)C(=O)N[C@H](Cc2c[nH]c3ccccc23)C(=O)N[C@@H](CCCCN)C(=O)N[C@@H]([C@@H](C)O)C(=O)N1)C(N)=O`, the IC50 was 1360 nM in test [3], 1000 nM in test [4] and 1000 nM in test [1]. Also, the Ki in test [2] is 566 nM; in test [5], 1000 nM.

On to `CC(C)NC(=O)[C@@H]1CSSC[C@@H](NC(=O)[C@@H](N)Cc2ccc3ccccc3c2)C(=O)N[C@@H](Cc2ccc(O)cc2)C(=O)N[C@H](Cc2c[nH]c3ccccc23)C(=O)N[C@@H](CCCCN)C(=O)N[C@@H](C(C)C)C(=O)N1`, for which the IC50 was 1230 nM in test [3], 1000 nM in test [4] and 1000 nM in test [1]. The same compound yielded a Ki in test [2] of 435 nM.

Take `CC(C)[C@H](NC(=O)[C@H](CCCCN)NC(=O)[C@@H](Cc1c[nH]c2ccccc12)NC(=O)[C@H](Cc1ccc(O)cc1)NC(=O)[C@@H](Cc1ccc(Cl)cc1)NC(=O)[C@H](N)Cc1ccc2ccccc2c1)C(=O)N[C@@H](Cc1ccccc1)C(=O)N[C@@H](Cc1ccc2ccccc2c1)C(N)=O`: the IC50 in test [3] was 619 nM; in test [4], 1000 nM; in test [1], 1000 nM. Moreover, the Ki in test [2] stood at 526 nM; in test [5], 178 nM.

On to `CC(C)[C@@H]1NC(=O)[C@H](CCCCN)NC(=O)[C@@H](Cc2c[nH]c3ccccc23)NC(=O)[C@H](Cc2ccc(O)cc2)NC(=O)[C@@H](C)N(C)C(=O)[C@H](Cc2ccccc2)NC1=O`, for which the concentration for half-maximal inhibition (IC50) in test [3] was 404 nM; in test [1] it was 1000 nM. The Ki in test [5] came out at 1000 nM.

Turning to `CC(C)[C@H](NC(=O)[C@H](CCCCN)NC(=O)[C@@H](Cc1c[nH]c2ccccc12)NC(=O)[C@H](Cc1ccc(O)cc1)NC(=O)[C@@H](Cc1ccc(Cl)cc1)NC(=O)[C@@H](N)Cc1ccc2ccccc2c1)C(=O)N[C@@H](Cc1ccccc1)C(=O)N[C@@H](Cc1ccc2ccccc2c1)C(N)=O`, the 50% inhibitory concentration (IC50) in test [3] is 1610 nM; in test [4], 1000 nM; in test [1], 1000 nM. For the same compound, the results for the Ki in test [2] and in test [5] were 1000 nM and 1960 nM, respectively.

As to `CC(C)[C@@H]1NC(=O)[C@H](CCCCN)NC(=O)[C@@H](Cc2c[nH]c3ccccc23)NC(=O)[C@H](Cc2ccc(O)cc2)NC(=O)[C@H](NC(=O)[C@H](N)Cc2ccc3ccccc3c2)CSSC[C@@H](C(=O)N[C@H](Cc2ccc3ccccc3c2)C(N)=O)NC1=O`, the IC50 was 1080 nM in test [3], 1000 nM in test [4] and 1660 nM in test [1]. Further, the Ki is 82.9 nM in test [2] and 358 nM in test [5].

In the case of `CC(C)[C@@H]1NC(=O)[C@H](CCCCN)NC(=O)[C@@H](Cc2c[nH]c3ccccc23)NC(=O)[C@H](Cc2ccc(O)cc2)NC(=O)[C@H](NC(=O)[C@@H](N)Cc2c[nH]c3ccccc23)CSSC[C@@H](C(=O)N[C@H](Cc2ccc3ccccc3c2)C(N)=O)NC1=O` (H-W[dC]Y[dW]KVC[d2Nal]-NH2; disulfide 2-7), the IC50 in test [3] was 649 nM; in test [4], 1000 nM; in test [1], 588 nM. Besides, the Ki in test [2] came to 77.2 nM; in test [5], 221 nM.

For the compound `CC(C)[C@@H]1NC(=O)[C@H](CCCCN)NC(=O)[C@@H](Cc2c[nH]c3ccccc23)NC(=O)[C@H](Cc2c[nH]cn2)NC(=O)[C@H](NC(=O)[C@@H](N)Cc2ccc3ccccc3c2)CSSC[C@@H](C(=O)N[C@@H](C(N)=O)C(c2ccccc2)c2ccccc2)NC1=O` (H-[2Nal][dC]H[dW]KVC[dDip]-NH2; disulfide 2-7), the half-inhibitory concentration (IC50) in test [3] is 1200 nM; in test [4] it was 1000 nM; in test [1], 1090 nM. Further, in test [5], the affinity, expressed as Ki, was 1000 nM.

`CC(C)[C@@H]1NC(=O)[C@H](CCCCN)NC(=O)[C@@H](Cc2c[nH]c3ccccc23)NC(=O)[C@H](Cc2cccnc2)NC(=O)[C@H](NC(=O)[C@@H](N)Cc2ccc3ccccc3c2)CSSC[C@@H](C(=O)N[C@H](C(N)=O)C(c2ccccc2)c2ccccc2)NC1=O` (H-[2Nal][dC][3Pal][dW]KVC[Dip]-NH2; disulfide 2-7): the IC50 is 903 nM in test [3], 1000 nM in test [4] and 1000 nM in test [1]. In addition, the Ki worked out at 355 nM in test [2] and 1000 nM in test [5].

`CC(C)[C@@H]1NC(=O)[C@H](CCCCN)NC(=O)[C@@H](Cc2c[nH]c3ccccc23)NC(=O)[C@H](Cc2ccc(O)cc2)NC(=O)[C@H](NC(=O)[C@@H](N)Cc2ccc([N+](=O)[O-])cc2)CSSC[C@@H](C(=O)N[C@@H](Cc2ccc(O)cc2)C(N)=O)NC1=O` (H-[Phe(4-NO2)][dC]Y[dW]KVCY-NH2; disulfide 2-7): the 50% inhibitory concentration (IC50) in test [3] came out at 177 nM; in test [4], 632 nM; in test [1] it was 3220 nM. For the same compound, the values for the Ki in test [2] and in test [5] were 23.4 nM and 101 nM, respectively.

In the case of `CC(C)[C@@H]1NC(=O)[C@H](CCCCN)NC(=O)[C@@H](Cc2c[nH]c3ccccc23)NC(=O)[C@H](Cc2cccnc2)NC(=O)[C@H](NC(=O)[C@@H](N)Cc2ccc([N+](=O)[O-])cc2)CSSC[C@@H](C(=O)N[C@@H](Cc2ccc(O)cc2)C(N)=O)NC1=O` (H-[Phe(4-NO2)][dC][3Pal][dW]KVCY-NH2; disulfide 2-7), the IC50 came to 235 nM in test [3], 757 nM in test [4] and 245 nM in test [1]. The inhibition constant Ki in test [2] was 35.3 nM; in test [5] it was 529 nM.

In the case of `CC(C)[C@@H]1NC(=O)[C@H](CCCCN)NC(=O)[C@@H](Cc2c[nH]c3ccccc23)NC(=O)[C@H](Cc2ccc(O)cc2)NC(=O)[C@@H](NC(=O)[C@H](N)Cc2ccc3ccccc3c2)CSSC[C@H](C(=O)N[C@@H](Cc2ccc3ccccc3c2)C(N)=O)NC1=O` (stereo in doubt; 27), the 50% inhibitory concentration (IC50) in test [3], in test [4] and in test [1] was 1000 nM in each case. In test [2], this compound gave a Ki of 139 nM.

These data come from ChEMBL document CHEMBL1131316, “Potent antagonists of somatostatin: synthesis and biology” (J Med Chem, 1998).
